# Test system: HEK-293T
# Assay: Multiplex assay against HEK293T;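 as to Population Tubulin-Different-Phenotype (%): share of the cells with healthy nuclei that show this phenotype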
# Assay type: toxicity, cell-based
# Conditions: human
# In short: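 At seeding, live cells were stained with Hoechst33342, BioTracker Green Microtubule Cytoskeleton Dye, MitoTracker Red and Annexin V Alexa Fluor 680. After compound addition they were imaged on a CQ1 microscope at 37°C and 5% CO2, and CellPathfinder machine-learning gating sorted them into Hoechst high-intensity objects or normal cells, with normal cells further split into healthy, pyknosed or fragmented nuclei and pyknosed cells into mitotic or apoptotic. Tubulin, mitochondrial-mass and membrane-permeability phenotypes are given as per cents of cells with healthy nuclei.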
# [1] = 12 h, 1 µM, compound concentration 1 uM, replicate 1
# [2] = 12 h, 1 µM, compound concentration 1 uM, replicate 2
# [3] = 12 h, 10 µM, compound concentration 10 uM, replicate 1
# [4] = 12 h, 10 µM, compound concentration 10 uM, replicate 2
# [5] = 24 h, 1 µM, compound concentration 1 uM, replicate 1
# [6] = 24 h, 1 µM, compound concentration 1 uM, replicate 2
# [7] = 24 h, 10 µM, compound concentration 10 uM, replicate 1
# [8] = 24 h, 10 µM, compound concentration 10 uM, replicate 2
# [9] = 48 h, 1 µM, compound concentration 1 uM, replicate 1
# [10] = 48 h, 1 µM, compound concentration 1 uM, replicate 2
# [11] = 48 h, 10 µM, compound concentration 10 uM, replicate 1
# [12] = 48 h, 10 µM, compound concentration 10 uM, replicate 2
structure (smiles),measurement,setting,value
COc1cc(Nc2nccc(-c3cnn4nc(OC)ccc34)n2)cc(C(F)(F)F)c1,Population Apoptotic (%),[1],47%
same,Population Fragmented Nuclei (%),[1],16%
same,Population Healthy Nuclei (%),[1],19%
same,Population Hoechst High Intensity Objects (%),[1],13%
same,Population Membrane Permeable-Phenotype (%),[1],2%
same,Population Mitochondria Different-Phenotype (%),[1],77%
same,Population Mitotic Cells (%),[1],52%
same,Population Normal (%),[1],86%
same,Population Pyknosed Nuclei (%),[1],64%
same,Population Tubulin-Different-Phenotype (%),[1],30%
same,Total Cell Count,[1],214
same,Population Apoptotic (%),[2],7%
same,Population Fragmented Nuclei (%),[2],6%
same,Population Healthy Nuclei (%),[2],44%
same,Population Hoechst High Intensity Objects (%),[2],1%
same,Population Membrane Permeable-Phenotype (%),[2],11%
same,Population Mitochondria Different-Phenotype (%),[2],14%
same,Population Mitotic Cells (%),[2],92%
same,Population Normal (%),[2],98%
same,Population Pyknosed Nuclei (%),[2],48%
same,Population Tubulin-Different-Phenotype (%),[2],17%
same,Total Cell Count,[2],192
same,Population Apoptotic (%),[3],68%
same,Population Fragmented Nuclei (%),[3],33%
same,Population Healthy Nuclei (%),[3],21%
same,Population Hoechst High Intensity Objects (%),[3],24%
same,Population Membrane Permeable-Phenotype (%),[3],7%
same,Population Mitochondria Different-Phenotype (%),[3],86%
same,Population Mitotic Cells (%),[3],31%
same,Population Normal (%),[3],75%
same,Population Pyknosed Nuclei (%),[3],44%
same,Population Tubulin-Different-Phenotype (%),[3],36%
same,Total Cell Count,[3],317
same,Population Apoptotic (%),[4],21%
same,Population Fragmented Nuclei (%),[4],6%
same,Population Healthy Nuclei (%),[4],34%
same,Population Hoechst High Intensity Objects (%),[4],11%
same,Population Membrane Permeable-Phenotype (%),[4],4%
same,Population Mitochondria Different-Phenotype (%),[4],37%
same,Population Mitotic Cells (%),[4],78%
same,Population Normal (%),[4],88%
same,Population Pyknosed Nuclei (%),[4],59%
same,Population Tubulin-Different-Phenotype (%),[4],33%
same,Total Cell Count,[4],275
same,Population Apoptotic (%),[5],47%
same,Population Fragmented Nuclei (%),[5],16%
same,Population Healthy Nuclei (%),[5],22%
same,Population Hoechst High Intensity Objects (%),[5],20%
same,Population Membrane Permeable-Phenotype (%),[5],2%
same,Population Mitochondria Different-Phenotype (%),[5],76%
same,Population Mitotic Cells (%),[5],52%
same,Population Normal (%),[5],79%
same,Population Pyknosed Nuclei (%),[5],61%
same,Population Tubulin-Different-Phenotype (%),[5],35%
same,Total Cell Count,[5],221
same,Population Apoptotic (%),[6],8%
same,Population Fragmented Nuclei (%),[6],6%
same,Population Healthy Nuclei (%),[6],65%
same,Population Hoechst High Intensity Objects (%),[6],3%
same,Population Membrane Permeable-Phenotype (%),[6],9%
same,Population Mitochondria Different-Phenotype (%),[6],11%
same,Population Mitotic Cells (%),[6],91%
same,Population Normal (%),[6],96%
same,Population Pyknosed Nuclei (%),[6],27%
same,Population Tubulin-Different-Phenotype (%),[6],17%
same,Total Cell Count,[6],252
same,Population Apoptotic (%),[7],75%
same,Population Fragmented Nuclei (%),[7],33%
same,Population Healthy Nuclei (%),[7],20%
same,Population Hoechst High Intensity Objects (%),[7],23%
same,Population Membrane Permeable-Phenotype (%),[7],1%
same,Population Mitochondria Different-Phenotype (%),[7],84%
same,Population Mitotic Cells (%),[7],24%
same,Population Normal (%),[7],76%
same,Population Pyknosed Nuclei (%),[7],46%
same,Population Tubulin-Different-Phenotype (%),[7],39%
same,Total Cell Count,[7],330
same,Population Apoptotic (%),[8],23%
same,Population Fragmented Nuclei (%),[8],7%
same,Population Healthy Nuclei (%),[8],55%
same,Population Hoechst High Intensity Objects (%),[8],13%
same,Population Membrane Permeable-Phenotype (%),[8],4%
same,Population Mitochondria Different-Phenotype (%),[8],45%
same,Population Mitotic Cells (%),[8],76%
same,Population Normal (%),[8],86%
same,Population Pyknosed Nuclei (%),[8],36%
same,Population Tubulin-Different-Phenotype (%),[8],42%
same,Total Cell Count,[8],293
same,Population Apoptotic (%),[9],62%
same,Population Fragmented Nuclei (%),[9],18%
same,Population Healthy Nuclei (%),[9],25%
same,Population Hoechst High Intensity Objects (%),[9],21%
same,Population Membrane Permeable-Phenotype (%),[9],2%
same,Population Mitochondria Different-Phenotype (%),[9],41%
same,Population Mitotic Cells (%),[9],37%
same,Population Normal (%),[9],78%
same,Population Pyknosed Nuclei (%),[9],56%
same,Population Tubulin-Different-Phenotype (%),[9],18%
same,Total Cell Count,[9],219
same,Population Apoptotic (%),[10],4%
same,Population Fragmented Nuclei (%),[10],5%
same,Population Healthy Nuclei (%),[10],83%
same,Population Hoechst High Intensity Objects (%),[10],3%
same,Population Membrane Permeable-Phenotype (%),[10],5%
same,Population Mitochondria Different-Phenotype (%),[10],6%
same,Population Mitotic Cells (%),[10],95%
same,Population Normal (%),[10],96%
same,Population Pyknosed Nuclei (%),[10],10%
same,Total Cell Count,[10],465
same,Population Apoptotic (%),[11],74%
same,Population Fragmented Nuclei (%),[11],39%
same,Population Healthy Nuclei (%),[11],24%
same,Population Hoechst High Intensity Objects (%),[11],25%
same,Population Membrane Permeable-Phenotype (%),[11],0%
same,Population Mitochondria Different-Phenotype (%),[11],86%
same,Population Mitotic Cells (%),[11],25%
same,Population Normal (%),[11],74%
same,Population Pyknosed Nuclei (%),[11],36%
same,Population Tubulin-Different-Phenotype (%),[11],56%
same,Total Cell Count,[11],331
same,Population Apoptotic (%),[12],42%
same,Population Fragmented Nuclei (%),[12],7%
same,Population Healthy Nuclei (%),[12],63%
same,Population Hoechst High Intensity Objects (%),[12],9%
same,Population Membrane Permeable-Phenotype (%),[12],2%
same,Population Mitochondria Different-Phenotype (%),[12],35%
same,Population Mitotic Cells (%),[12],57%
same,Population Normal (%),[12],90%
same,Population Pyknosed Nuclei (%),[12],28%
same,Population Tubulin-Different-Phenotype (%),[12],39%
same,Total Cell Count,[12],297

# Source: ChEMBL document CHEMBL4689842, “EUbOPEN Chemogenomics Library wave 1” (2021)
